Source: PubChem BioAssay (Johns Hopkins Ion Channel Center)
TRPC4 PAM: positive allosteric modulators of TRPC4, primary screen, cell-based, mouse TRPC4beta, HEK293 mu-opioid, Fluo-4 calcium; Short transient receptor potential channel 4 (Mus musculus), Q9QUQ5; DAMGO EC20, Fluo-4 Ca2+ flux; active compounds read high; B-score at 10 µM; 310,000 compounds, 0.42% hits;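 active means B-score of calcium response area above 5 SD of library B-scores, with initial fluorescence ratio within 5 SD of library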;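 further: B-score of integrated fluorescence ratio over time as area under calcium response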
Target sequence (Q9QUQ5 whole entry, looked up): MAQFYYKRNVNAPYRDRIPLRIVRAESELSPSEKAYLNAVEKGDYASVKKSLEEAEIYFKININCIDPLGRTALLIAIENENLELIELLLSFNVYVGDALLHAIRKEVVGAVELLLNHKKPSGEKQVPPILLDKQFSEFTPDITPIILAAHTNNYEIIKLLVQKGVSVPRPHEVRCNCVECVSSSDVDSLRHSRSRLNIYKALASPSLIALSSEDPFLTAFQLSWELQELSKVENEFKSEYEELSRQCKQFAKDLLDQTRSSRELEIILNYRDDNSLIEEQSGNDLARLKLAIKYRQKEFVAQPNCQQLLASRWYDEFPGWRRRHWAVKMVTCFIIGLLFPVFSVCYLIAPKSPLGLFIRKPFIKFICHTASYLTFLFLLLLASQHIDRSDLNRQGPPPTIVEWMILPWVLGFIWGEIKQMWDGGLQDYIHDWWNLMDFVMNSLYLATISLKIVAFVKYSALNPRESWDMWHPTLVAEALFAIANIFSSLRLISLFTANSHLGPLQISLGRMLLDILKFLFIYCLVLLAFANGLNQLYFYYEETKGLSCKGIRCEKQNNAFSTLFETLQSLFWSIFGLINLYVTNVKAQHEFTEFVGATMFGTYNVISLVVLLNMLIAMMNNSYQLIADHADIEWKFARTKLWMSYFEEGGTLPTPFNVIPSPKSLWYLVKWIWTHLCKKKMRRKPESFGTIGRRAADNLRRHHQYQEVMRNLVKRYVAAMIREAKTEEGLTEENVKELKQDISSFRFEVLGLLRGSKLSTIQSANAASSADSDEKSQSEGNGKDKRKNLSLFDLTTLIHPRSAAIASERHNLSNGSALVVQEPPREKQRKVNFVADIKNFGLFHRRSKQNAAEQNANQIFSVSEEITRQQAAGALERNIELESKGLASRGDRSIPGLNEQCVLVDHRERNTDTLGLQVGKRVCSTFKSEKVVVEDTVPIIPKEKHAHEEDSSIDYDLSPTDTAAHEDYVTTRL
TRPC6 act: mouse TRPC6 channel activators, primary screen, cell-based, HEK293, membrane potential dye. Short transient receptor potential channel 6 (Mus musculus), Q61143. HEK293-TRPC6 membrane potential dye fluorescence; active compounds read high. B-score at 10 µM. 310,000 compounds, 0.13% hits;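 active means B-score of the integrated fluorescence ratio above library mean plus 3 SD, and starting fluorescence ratio within library mean plus 5 SD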;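 further: higher score means more depolarization so channel activation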
TRPC6 inhibitor: mouse TRPC6 channel inhibitors, primary screen, cell-based, HEK293, membrane potential dye | Short transient receptor potential channel 6 (Mus musculus), Q61143 | ACh-evoked depolarization; active compounds read low | B-score at 10 µM | 310,000 compounds, 1.1% hits | AID 2553, 2010;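 active means B-score under library mean minus 3 SD, initial fluorescence not abnormally high, positive integrated signal ratio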;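 further: B-score derived from integrated fluorescence ratio over the kinetic read; more negative B-score means stronger inhibition of depolarization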
TRPC4 agonist: activators of mouse TRPC4 channel, primary screen, Fluo4 calcium, HEK293 TRPC4beta/mu-opioid cells. Short transient receptor potential channel 4 (Mus musculus), Q9QUQ5. Fluo4 calcium fluorescence; active compounds read high. B-score at 10 µM. 310,000 compounds, 0.49% hits. AID 2237, 2010;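 active means B-score above 5 SD of library B-scores, and initial fluorescence ratio not above library mean plus 5 SD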;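 further: positive B-score marks a calcium rise read as TRPC4 activation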
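Material: TRPC4beta and mu-opioid receptor HEK293 stable cells | Incubation: 45 min room-temperature Fluo4 loading, 110 s read | Detection: Kinetic Fluo4 calcium fluorescence | Measure: Integrated baseline-normalised fluorescence ratio, converted to per-well B score | Benchmarks: Low control buffer alone, high control maximal DAMGO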
TRPC4 block: inhibitors of mouse TRPC4 channel, primary screen, Fluo4 calcium, HEK293 TRPC4beta/mu-opioid cells | B-score at 10 µM | 300,000 compounds, 0.39% hits | AID 2247, 2010 | DAMGO-evoked Fluo4 calcium flux; active compounds read low;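 active means B-score over 3 SD under the library average, no early fluorescence shift, positive overall ratio signal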
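Assay system: HEK293 cells with stable TRPC4beta plus mu-opioid receptor expression. Dosing: single dose. Measured by: Fluo4 Ca2+ flux fluorescence. Also added: DAMGO in two steps, submaximal then maximal. Read-out: B score from integrated Fluo4 fluorescence ratio.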
TRPC4 sel inh 2: mouse TRPC4 off-target activity of TRPC6 inhibitors, second screen; shares compounds with TRPC6 inhibitor; inhibition, % at 10 µM; HEK293 TRPC4/MOR, membrane potential dye fluorescence; channel activated by saturating DAMGO dose; 920 compounds, 42% hits; AID 2776;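 active means compounds whose fluorescence signal differed from control wells by over 3 SD, either direction, in both duplicate plates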
TRPC4 spec: mouse TRPC4 modulation by TRPC6 hits, confirmation, selectivity assay for TRPC6 inhibitor project, cell-based, HEK293 TRPC4/mu-opioid, membrane potential dye; AID 2777, 2010; membrane potential fluorescence; shares compounds with TRPC6 inhibitor; activity change, negative = inhibition, % at 10 µM; 920 compounds, 61% hits;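 active means rise or fall in signal beyond 3 SD of buffer-only wells in both replicate plates, either sign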;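 further: integrated kinetic ratio of fluorescence range over baseline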
HEK293 MPD ctr 2-1: nonspecific membrane potential effects, parental HEK293, confirmation, counter-screen for TRPC6 inhibitor project, cell-based, second counter screen. shares compounds with TRPC6 inhibitor. AID 2779, 2010. parental HEK293 membrane potential dye fluorescence; maximal acetylcholine challenge after compound addition. 920 compounds, 31% hits. signal change vs control, % at 10 µM;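 active means membrane potential signal moving either way by over 3 SD of the maximum-effect control, in both duplicate plates, meaning non-specific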
HEK293 MPD ctr-1: membrane potential modulation in parental HEK293, confirmation, counter-screen for TRPC6 inhibitor project, cell-based | 920 compounds, 60% hits | membrane potential signal change, % at 10 µM | shares compounds with TRPC6 inhibitor | parental HEK293 membrane potential dye fluorescence;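 active means membrane potential signal shifting up or down by more than 3 SD of buffer-only wells, on both duplicate plates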
HEK293 MPD ctr-2: parental HEK293 membrane potential modulation, confirmation, counter-screen for TRPC6 modulator project, cell-based; shares compounds with TRPC6 inhibitor; 2,400 compounds, 51% hits; membrane potential dye fluorescence; membrane potential signal change, % at 10 µM;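 active means membrane potential signal moves up or down beyond 5 SD from buffer-only wells, on both duplicate plates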
HEK293 MPD ctr 2-2: second counter-screen for TRPC6 modulators: effect in parental HEK293 cells | shares compounds with TRPC6 inhibitor | membrane potential dye fluorescence; after compound, maximal acetylcholine stimulation | inhibition, % at 10 µM | 2,400 compounds, 14% hits;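 active means membrane potential signal drops by more than 5 SD from the mean control signal, in both duplicate plates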;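 further: plate controls were acetylcholine ECmax control wells for no effect and buffer only wells for full effect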
TRPC4/MOR mod: TRPC4 modulation by TRPC6 hit compounds, confirmation, selectivity assay for TRPC6 modulator project, cell-based, HEK293 TRPC4/mu-opioid, membrane potential dye, mouse | membrane potential fluorescence | 2,400 compounds, 69% hits | shares compounds with TRPC6 inhibitor | percent change from control (negative = decrease, positive = increase), % at 10 µM;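 active means membrane potential signal moved up or down beyond 5 SD of buffer control wells, in both duplicate plates, actives on both sides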;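 further: plate controls were assay buffer wells for no effect and DAMGO maximal-effect wells for full effect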
TRPC4 ctr inh 2: second selectivity test of TRPC6 modulators against mouse TRPC4 | shares compounds with TRPC6 inhibitor | HEK293 TRPC4/mu-opioid, membrane potential dye fluorescence; stimulated with maximal-effect DAMGO | inhibition, % at 10 µM | 2,400 compounds, 55% hits | AID 488928;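 active means drop in membrane potential signal beyond 5 SD of the control wells in both duplicate plates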;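 further: TRPC4 counter screen for TRPC6 hits run under conditions tuned for TRPC6 not TRPC4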
TRPC6 block conf: mouse TRPC6 channel inhibitors, confirmation, HEK293 cells, membrane potential dye, duplicate; shares compounds with TRPC6 inhibitor; inhibition, % at 10 µM; 3,300 compounds, 43% hits; ACh-evoked depolarization;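 active means fluorescence ratio falls more than 5 SD below the full-stimulation control mean, in both duplicate runs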;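 further: integrated fluorescence ratio of peak minus minimum over baseline after agonist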
TRPC6 act confirm: mouse TRPC6 channel activators, confirmation, HEK293 cells, membrane potential dye, duplicate; shares compounds with TRPC6 inhibitor; HEK293-TRPC6 membrane potential dye fluorescence, FDSS; activation, % at 10 µM; 2,800 compounds, 11% hits; AID 488961, 2010;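 active means ratio signal rise beyond 5 SD above unstimulated control wells' mean, seen in both duplicate runs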;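 further: plate controls were buffer EC0 wells for no effect and acetylcholine ECmax response for full effect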
Numbers without * were called inactive; i = inactive; · = no result shown; + = active, no number. Rows were chosen to be rich in hits. Some 2.3% of all compounds tested hit in one or more screens of this group.

SMILES | TRPC4 PAM | TRPC6 act | TRPC6 inhibitor | TRPC4 agonist | TRPC4 block | HEK293 MPD ctr-2 | HEK293 MPD ctr 2-2 | TRPC4/MOR mod | TRPC4 ctr inh 2 | TRPC6 block conf | TRPC6 act confirm | others
CCc1nc2ccccc2c(=O)n1-c1ccccc1[N+](=O)[O-] | i | i | i | i | i | · | · | · | · | · | ·
N#Cc1c(N2CCNCC2)nc(-c2ccco2)c2c1CCCC2 | i | i | -7.8* | i | i | · | · | · | · | 58%* | i | TRPC4 sel inh 2=28%*;TRPC4 spec=-14%*;HEK293 MPD ctr 2-1=i;HEK293 MPD ctr-1=-228%*
CCN(CC)c1ccc(N=Cc2c(O)n(-c3cc(OC)ccc3OC)c(=O)[nH]c2=O)cc1 | i | i | i | i | i | · | · | · | · | · | ·
O=C(/C=C/c1c[nH]c2ccccc12)c1c(O)n(CCc2ccccc2)c(=O)[nH]c1=O | i | 144* | i | i | i | + | i | 392%* | i | i | 390%*
Fc1ccc(C[n+]2c(-c3ccccc3)cc(-c3ccccc3)cc2-c2ccccc2)cc1 | i | i | -6.9* | i | i | · | · | · | · | 56%* | i | TRPC4 sel inh 2=75%*;TRPC4 spec=4.2%*;HEK293 MPD ctr 2-1=232%*;HEK293 MPD ctr-1=3.5%*
Fc1ccc(CNCCc2c[nH]c3ccccc23)cc1 | i | i | i | i | i | · | · | · | · | · | ·
Cc1ccc(CN2CCCC(C(=O)c3cccc(C(F)(F)F)c3)C2)o1 (stereo unspecified) | i | i | i | i | i | · | · | · | · | · | ·
O=C1CCCN1CC#CCN1CCCC1 | i | i | -5.9* | i | i | i | i | i | i | 49%* | ·
CCC[N+]12CCC(CC1)C(C(O)(c1ccccc1)c1ccccc1)C2 (stereo unspecified) | i | i | i | i | i | · | · | · | · | · | ·
CCCC/C(=N/O)c1c(C)[nH]c2ccccc12 | i | i | -9.5* | i | i | · | · | · | · | i | i | TRPC4 sel inh 2=i;TRPC4 spec=-13%*;HEK293 MPD ctr 2-1=i;HEK293 MPD ctr-1=-142%*
CC[N+](C)(CC)CCCOC(=O)C(O)(c1ccccc1)C1CCCCC1 (stereo unspecified) | i | i | -8.1* | i | i | · | · | · | · | i | i | TRPC4 sel inh 2=i;TRPC4 spec=i;HEK293 MPD ctr 2-1=i;HEK293 MPD ctr-1=i
CC[n+]1c(/C=C/N(C)c2ccccc2)sc2ccc(Cl)cc21 | i | i | -6.3* | i | i | i | 96%* | i | 36%* | 46%* | i
Cc1c(OC(=O)N(C)C)ccc2c1O/C(=C\c1ccco1)C2=O | i | i | i | i | i | · | · | · | · | · | ·
CN1CCC(OC(=O)Cc2ccccc2)CC1 | i | i | i | i | i | · | · | · | · | · | ·
O=C1OC(c2ccc([N+](=O)[O-])cc2)=N/C1=C/N1CC2CC(C1)c1cccc(=O)n1C2 (stereo unspecified) | i | 37* | i | 96* | i | 272%* | 102%* | 57%* | 31%* | · | 124%*
CN1C(=O)/C(=C/c2ccc(N3CCCCCC3)o2)C(=O)NC1=S | i | 19* | i | i | i | 472%* | i | 50%* | i | i | 93%*
O=C(Cn1c(=O)n(CC2CS2)c2ccccc21)N1CCCCCC1 (stereo unspecified) | i | i | i | i | i | · | · | · | · | · | ·
Cn1c(=O)n(C)c2cc([N+](=O)[O-])c(N3CCNCC3)cc21 | i | i | -6.3* | i | i | -276%* | 70%* | -46%* | 54%* | 52%* | i
Cc1ccc(CN2C3CCCC2CC(NC(=O)Nc2cccc(F)c2)C3)cc1 (stereo unspecified) | i | i | -6.5* | 53* | i | i | i | 26%* | 96%* | 49%* | ·
O=C(Nc1cccc(C(F)(F)F)c1)OC1CN2CCC1CC2 (stereo unspecified) | i | i | -6.5* | i | i | i | i | i | i | 54%* | i
CC(C)(C)NC(=S)/N=C(\N)N[N+](=O)[O-] | i | i | i | i | i | · | · | · | · | · | ·
COc1ccc(NS(=O)(=O)c2ccc(OCC(=O)N3CCN(C)CC3)cc2)cc1Cl | i | i | i | i | i | · | · | · | · | · | ·
ON1C2CCCCC2N(O)C1c1ccccc1F (stereo unspecified) | i | i | i | i | i | · | · | · | · | · | ·
OC(c1ccccc1)(c1ccc(Cl)cc1)C1CN2CCC1CC2 (stereo unspecified) | i | i | i | i | i | · | · | · | · | · | ·
